Results: ChEMBL document CHEMBL4689842, “EUbOPEN Chemogenomics Library wave 1” (2021)

System: Fibroblast
Assay: Multiplex assay against human fibroblast
Assay type: toxicity, cell-based
Procedure, shortened: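 On a CQ1 microscope at 37°C and 5% CO2, live cells were imaged after compound addition. They had been stained at seeding with Hoechst33342, BioTracker Green Microtubule Cytoskeleton Dye, MitoTracker Red and Annexin V Alexa Fluor 680. CellPathfinder machine-learning gating assigned cells to Hoechst high-intensity objects or normal cells, normal cells to healthy, pyknosed or fragmented nuclei, and pyknosed cells to mitotic or apoptotic. Tubulin, mitochondrial-mass and membrane-permeability phenotypes are per cents of healthy-nucleus cells.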

[1] = 12 h, 1 µM, compound concentration 1 uM, replicate 1
[2] = 12 h, 1 µM, compound concentration 1 uM, replicate 2
[3] = 12 h, 10 µM, compound concentration 10 uM, replicate 1
[4] = 12 h, 10 µM, compound concentration 10 uM, replicate 2
[5] = 24 h, 1 µM, compound concentration 1 uM, replicate 1
[6] = 24 h, 1 µM, compound concentration 1 uM, replicate 2
[7] = 24 h, 10 µM, compound concentration 10 uM, replicate 1
[8] = 24 h, 10 µM, compound concentration 10 uM, replicate 2
[9] = 48 h, 1 µM, compound concentration 1 uM, replicate 1
[10] = 48 h, 1 µM, compound concentration 1 uM, replicate 2
[11] = 48 h, 10 µM, compound concentration 10 uM, replicate 1
[12] = 48 h, 10 µM, compound concentration 10 uM, replicate 2

Cc1ccc2c(c1)c1c(n2CCc2ccc(C)nc2)CCN(C)C1 [LATREPIRDINE]
Population Apoptotic (%) [1]: 60% | Population Fragmented Nuclei (%) [1]: 26% | Population Healthy Nuclei (%) [1]: 55% | Population Hoechst High Intensity Objects (%) [1]: 15% | Population Membrane Permeable-Phenotype (%) [1]: 18% | Population Mitochondria Different-Phenotype (%) [1]: 18% | Population Mitotic Cells (%) [1]: 40% | Population Normal (%) [1]: 84% | Population Pyknosed Nuclei (%) [1]: 18% | Population Tubulin-Different-Phenotype (%) [1]: 59% | Total Cell Count [1]: 127 | Population Apoptotic (%) [2]: 100% | Population Fragmented Nuclei (%) [2]: 27% | Population Healthy Nuclei (%) [2]: 67% | Population Hoechst High Intensity Objects (%) [2]: 16% | Population Membrane Permeable-Phenotype (%) [2]: 5% | Population Mitochondria Different-Phenotype (%) [2]: 27% | Population Mitotic Cells (%) [2]: 0% | Population Normal (%) [2]: 83% | Population Pyknosed Nuclei (%) [2]: 4% | Population Tubulin-Different-Phenotype (%) [2]: 27% | Total Cell Count [2]: 61 | Population Apoptotic (%) [3]: 55% | Population Fragmented Nuclei (%) [3]: 29% | Population Healthy Nuclei (%) [3]: 47% | Population Hoechst High Intensity Objects (%) [3]: 15% | Population Membrane Permeable-Phenotype (%) [3]: 3% | Population Mitochondria Different-Phenotype (%) [3]: 30% | Population Mitotic Cells (%) [3]: 44% | Population Normal (%) [3]: 84% | Population Pyknosed Nuclei (%) [3]: 23% | Population Tubulin-Different-Phenotype (%) [3]: 88% | Total Cell Count [3]: 148 | Population Apoptotic (%) [4]: 88% | Population Fragmented Nuclei (%) [4]: 7% | Population Healthy Nuclei (%) [4]: 65% | Population Hoechst High Intensity Objects (%) [4]: 8% | Population Membrane Permeable-Phenotype (%) [4]: 42% | Population Mitochondria Different-Phenotype (%) [4]: 100% | Population Mitotic Cells (%) [4]: 11% | Population Normal (%) [4]: 91% | Population Pyknosed Nuclei (%) [4]: 26% | Population Tubulin-Different-Phenotype (%) [4]: 100% | Total Cell Count [4]: 103 | Population Apoptotic (%) [5]: 60% | Population Fragmented Nuclei (%) [5]: 27% | Population Healthy Nuclei (%) [5]: 59% | Population Hoechst High Intensity Objects (%) [5]: 16% | Population Membrane Permeable-Phenotype (%) [5]: 22% | Population Mitochondria Different-Phenotype (%) [5]: 14% | Population Mitotic Cells (%) [5]: 40% | Population Normal (%) [5]: 83% | Population Pyknosed Nuclei (%) [5]: 12% | Population Tubulin-Different-Phenotype (%) [5]: 61% | Total Cell Count [5]: 140 | Population Apoptotic (%) [6]: 55% | Population Fragmented Nuclei (%) [6]: 23% | Population Healthy Nuclei (%) [6]: 67% | Population Hoechst High Intensity Objects (%) [6]: 13% | Population Membrane Permeable-Phenotype (%) [6]: 10% | Population Mitochondria Different-Phenotype (%) [6]: 27% | Population Mitotic Cells (%) [6]: 44% | Population Normal (%) [6]: 86% | Population Pyknosed Nuclei (%) [6]: 8% | Population Tubulin-Different-Phenotype (%) [6]: 14% | Total Cell Count [6]: 74 | Population Apoptotic (%) [7]: 55% | Population Fragmented Nuclei (%) [7]: 33% | Population Healthy Nuclei (%) [7]: 51% | Population Hoechst High Intensity Objects (%) [7]: 28% | Population Membrane Permeable-Phenotype (%) [7]: 10% | Population Mitochondria Different-Phenotype (%) [7]: 37% | Population Mitotic Cells (%) [7]: 45% | Population Normal (%) [7]: 71% | Population Pyknosed Nuclei (%) [7]: 14% | Population Tubulin-Different-Phenotype (%) [7]: 82% | Total Cell Count [7]: 189 | Population Apoptotic (%) [8]: 76% | Population Fragmented Nuclei (%) [8]: 4% | Population Healthy Nuclei (%) [8]: 56% | Population Hoechst High Intensity Objects (%) [8]: 4% | Population Membrane Permeable-Phenotype (%) [8]: 56% | Population Mitochondria Different-Phenotype (%) [8]: 100% | Population Mitotic Cells (%) [8]: 24% | Population Normal (%) [8]: 95% | Population Pyknosed Nuclei (%) [8]: 38% | Population Tubulin-Different-Phenotype (%) [8]: 100% | Total Cell Count [8]: 119 | Population Apoptotic (%) [9]: 88% | Population Fragmented Nuclei (%) [9]: 36% | Population Healthy Nuclei (%) [9]: 55% | Population Hoechst High Intensity Objects (%) [9]: 23% | Population Membrane Permeable-Phenotype (%) [9]: 13% | Population Mitotic Cells (%) [9]: 11% | Population Normal (%) [9]: 76% | Population Pyknosed Nuclei (%) [9]: 8% | Population Tubulin-Different-Phenotype (%) [9]: 42% | Total Cell Count [9]: 140 | Population Apoptotic (%) [10]: 100% | Population Fragmented Nuclei (%) [10]: 53% | Population Healthy Nuclei (%) [10]: 43% | Population Hoechst High Intensity Objects (%) [10]: 44% | Population Membrane Permeable-Phenotype (%) [10]: 22% | Population Mitochondria Different-Phenotype (%) [10]: 6% | Population Mitotic Cells (%) [10]: 0% | Population Normal (%) [10]: 55% | Population Pyknosed Nuclei (%) [10]: 3% | Population Tubulin-Different-Phenotype (%) [10]: 56% | Total Cell Count [10]: 206 | Population Fragmented Nuclei (%) [11]: 40% | Population Healthy Nuclei (%) [11]: 56% | Population Hoechst High Intensity Objects (%) [11]: 31% | Population Membrane Permeable-Phenotype (%) [11]: 7% | Population Mitochondria Different-Phenotype (%) [11]: 21% | Population Normal (%) [11]: 68% | Population Pyknosed Nuclei (%) [11]: 3% | Population Tubulin-Different-Phenotype (%) [11]: 80% | Total Cell Count [11]: 208 | Population Apoptotic (%) [12]: 100% | Population Fragmented Nuclei (%) [12]: 34% | Population Healthy Nuclei (%) [12]: 64% | Population Hoechst High Intensity Objects (%) [12]: 25% | Population Membrane Permeable-Phenotype (%) [12]: 14% | Population Mitochondria Different-Phenotype (%) [12]: 9% | Population Mitotic Cells (%) [12]: 0% | Population Normal (%) [12]: 74% | Population Pyknosed Nuclei (%) [12]: 2% | Population Tubulin-Different-Phenotype (%) [12]: 79% | Total Cell Count [12]: 134
